From ChEMBL document CHEMBL5357024, “MDM2 Antagonist Idasanutlin Reduces HDAC1/2 Abundance and Corepressor Partners but Not HDAC3” (ACS Med Chem Lett, 2024)
Active and inactive are the calls of the source. The calls are words filed in the database; no cut-off is given here.

Tests used:
[1] = target: Lysine-specific histone demethylase 1A (Homo sapiens) (UniProt O60341); test: Induction of LSD1 degradation in human HCT-116 cells assessed as reduction in LSD1 abundance by measuring remaining activity at 5 uM measured after 24 hrs by Western blot analysis (reference value: 100%); assay type: cell-based
Summary of the method: (§1)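 HCT116 cells seeded in six-well plates for 24 h, then exposed 24 h to compound (0.01–10 μM) or DMSO in fresh medium. Lysis in Tris-HCl/NaCl/NP-40/Triton X-100 with protease inhibitor. Bradford-normalised 30 μg protein per lane. Quantitative Western blot used specific HDAC1, HDAC2, HDAC3, LSD1 or Sin3a antibodies with IRDye secondaries. Abundance compared with DMSO, n = 2 replicates.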

[2] = target: T1, Paired amphipathic helix protein Sin3a (Homo sapiens) (UniProt Q96ST3); test: Induction of SIN3A degradation in human HCT-116 cells assessed as reduction in SIN3A abundance by measuring remaining activity at 10 uM measured after 24 hrs by Western blot analysis (reference value: 100%); assay type: cell-based; summary of the method: as §1
T1 sequence (whole entry): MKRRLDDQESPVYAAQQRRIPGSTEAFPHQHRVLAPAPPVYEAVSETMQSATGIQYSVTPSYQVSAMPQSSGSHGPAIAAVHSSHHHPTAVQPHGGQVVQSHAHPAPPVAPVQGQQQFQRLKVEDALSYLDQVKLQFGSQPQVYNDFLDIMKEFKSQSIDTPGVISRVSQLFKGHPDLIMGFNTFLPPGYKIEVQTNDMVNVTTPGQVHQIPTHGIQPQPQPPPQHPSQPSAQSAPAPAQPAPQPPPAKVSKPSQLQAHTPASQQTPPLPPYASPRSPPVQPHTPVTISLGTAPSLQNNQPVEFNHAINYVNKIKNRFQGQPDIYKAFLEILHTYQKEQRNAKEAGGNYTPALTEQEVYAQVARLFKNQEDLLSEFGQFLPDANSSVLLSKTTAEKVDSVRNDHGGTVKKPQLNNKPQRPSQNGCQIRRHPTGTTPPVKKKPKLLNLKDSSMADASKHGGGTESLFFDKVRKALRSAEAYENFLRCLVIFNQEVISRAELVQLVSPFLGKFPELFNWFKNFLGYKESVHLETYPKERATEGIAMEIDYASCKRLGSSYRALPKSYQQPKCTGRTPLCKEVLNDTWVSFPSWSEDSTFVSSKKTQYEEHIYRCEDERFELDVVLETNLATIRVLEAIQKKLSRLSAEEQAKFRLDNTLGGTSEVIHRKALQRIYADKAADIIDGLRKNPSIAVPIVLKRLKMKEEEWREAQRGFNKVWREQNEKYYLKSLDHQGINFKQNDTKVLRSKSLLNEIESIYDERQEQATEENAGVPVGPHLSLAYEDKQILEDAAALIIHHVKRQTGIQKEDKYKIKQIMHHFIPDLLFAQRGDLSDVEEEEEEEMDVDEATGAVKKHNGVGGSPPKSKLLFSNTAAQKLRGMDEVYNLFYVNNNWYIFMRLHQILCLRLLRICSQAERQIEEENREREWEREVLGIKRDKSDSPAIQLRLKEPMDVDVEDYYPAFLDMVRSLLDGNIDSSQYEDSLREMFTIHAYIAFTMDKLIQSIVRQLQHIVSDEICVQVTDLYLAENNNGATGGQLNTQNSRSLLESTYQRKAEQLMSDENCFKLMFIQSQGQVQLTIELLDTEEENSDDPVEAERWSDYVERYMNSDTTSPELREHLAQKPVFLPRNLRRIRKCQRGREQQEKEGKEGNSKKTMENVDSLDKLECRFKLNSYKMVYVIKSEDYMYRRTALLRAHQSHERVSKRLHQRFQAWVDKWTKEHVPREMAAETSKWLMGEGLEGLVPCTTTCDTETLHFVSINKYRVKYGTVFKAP

[3] = target: Lysine-specific histone demethylase 1A (Homo sapiens) (UniProt O60341); test: Induction of LSD1 degradation in human HCT-116 cells assessed as reduction in LSD1 abundance by measuring remaining activity at 0.25 uM measured after 24 hrs by Western blot analysis (reference value: 100%); assay type: cell-based; summary of the method: as §1
[4] = target: T1, Paired amphipathic helix protein Sin3a (Homo sapiens); test: Induction of SIN3A degradation in human HCT-116 cells assessed as reduction in SIN3A abundance by measuring remaining activity at 0.5 uM measured after 24 hrs by Western blot analysis (reference value: 100%); assay type: cell-based; summary of the method: as §1
[5] = target: T1, Paired amphipathic helix protein Sin3a (Homo sapiens); test: Induction of SIN3A degradation in human HCT-116 cells assessed as reduction in SIN3A abundance by measuring remaining activity at 0.25 uM measured after 24 hrs by Western blot analysis (reference value: 100%); assay type: cell-based; summary of the method: as §1
[6] = target: Lysine-specific histone demethylase 1A (Homo sapiens) (UniProt O60341); test: Induction of LSD1 degradation in human HCT-116 cells assessed as reduction in LSD1 abundance by measuring remaining activity at 1 uM measured after 24 hrs by Western blot analysis (reference value: 100%); assay type: cell-based; summary of the method: as §1
[7] = target: E3 ubiquitin-protein ligase Mdm2/Histone deacetylase 3 (Homo sapiens) (UniProt Q00987+O15379); test: PROTAC activity at MDM2/HDAC3 in human HCT-116 cells assessed as induction of HDAC3 degradation at 0.01 to 10 uM by Western blot analysis; assay type: cell-based; conditions: dose 0.01-10 µM
[8] = target: E3 ubiquitin-protein ligase Mdm2/Histone deacetylase 1 (Homo sapiens) (UniProt Q00987+Q13547); test: PROTAC activity at MDM2/HDAC1 in human HCT-116 cells assessed as induction of HDAC1 degradation by Western blot analysis; assay type: cell-based; conditions: dose 0.01-10 µM
HCT-116 = test: Effect on histone H3 lysine K56 acetylation in human HCT-116 cells assessed as increase in H3K56ac level at 0.1 to 10 uM by Western blot analysis; assay type: functional, cell-based; conditions: dose 0.1-10 µM
Summary of the method: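 HCT116 cells (DMEM, 10% FBS, glutamine/pen/strep, 37 °C, 5% CO2) seeded 24 h, then treated with DMSO or compound in fresh medium. Pellets after lysis were acid-extracted with 0.4 N H2SO4 at 4 °C overnight. Acid histone extract run on 4–12% bis-Tris gels, transferred to nitrocellulose and probed for H3K56ac. IRDye secondaries with infrared imaging.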

[9] = target: T1, Paired amphipathic helix protein Sin3a (Homo sapiens); test: Induction of SIN3A degradation in human HCT-116 cells assessed as reduction in SIN3A abundance by measuring remaining activity at 0.01 uM measured after 24 hrs by Western blot analysis (reference value: 100%); assay type: cell-based; summary of the method: as §1
[10] = target: T1, Paired amphipathic helix protein Sin3a (Homo sapiens); test: Induction of SIN3A degradation in human HCT-116 cells assessed as reduction in SIN3A abundance by measuring remaining activity at 0.05 uM measured after 24 hrs by Western blot analysis (reference value: 100%); assay type: cell-based; summary of the method: as §1
[11] = target: E3 ubiquitin-protein ligase Mdm2/Histone deacetylase 2 (Homo sapiens) (UniProt Q00987+Q92769); test: PROTAC activity at MDM2/HDAC2 in human HCT-116 cells assessed as decrease in HDAC2 abundance by measuring remaining activity at 0.25 uM measured after 24 hrs by Western blot analysis (reference value: 100%); assay type: cell-based; summary of the method: as §1
Chain of E3 ubiquitin-protein ligase Mdm2/Histone deacetylase 2 (Homo sapiens) (Q00987 whole entry, looked up): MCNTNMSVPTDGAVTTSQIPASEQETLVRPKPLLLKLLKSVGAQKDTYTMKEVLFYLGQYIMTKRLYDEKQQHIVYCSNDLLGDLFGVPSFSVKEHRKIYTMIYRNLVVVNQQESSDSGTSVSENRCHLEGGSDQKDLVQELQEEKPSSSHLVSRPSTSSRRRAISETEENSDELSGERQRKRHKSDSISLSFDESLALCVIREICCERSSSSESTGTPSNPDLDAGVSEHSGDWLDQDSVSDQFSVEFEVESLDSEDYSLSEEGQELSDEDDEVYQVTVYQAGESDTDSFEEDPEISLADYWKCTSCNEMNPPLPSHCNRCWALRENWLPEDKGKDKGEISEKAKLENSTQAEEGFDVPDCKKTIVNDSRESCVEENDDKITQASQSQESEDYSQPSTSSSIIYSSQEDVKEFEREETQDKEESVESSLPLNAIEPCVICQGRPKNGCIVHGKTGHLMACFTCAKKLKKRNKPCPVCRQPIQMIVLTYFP
Chain of E3 ubiquitin-protein ligase Mdm2/Histone deacetylase 2 (Homo sapiens) (Q92769 whole entry, looked up): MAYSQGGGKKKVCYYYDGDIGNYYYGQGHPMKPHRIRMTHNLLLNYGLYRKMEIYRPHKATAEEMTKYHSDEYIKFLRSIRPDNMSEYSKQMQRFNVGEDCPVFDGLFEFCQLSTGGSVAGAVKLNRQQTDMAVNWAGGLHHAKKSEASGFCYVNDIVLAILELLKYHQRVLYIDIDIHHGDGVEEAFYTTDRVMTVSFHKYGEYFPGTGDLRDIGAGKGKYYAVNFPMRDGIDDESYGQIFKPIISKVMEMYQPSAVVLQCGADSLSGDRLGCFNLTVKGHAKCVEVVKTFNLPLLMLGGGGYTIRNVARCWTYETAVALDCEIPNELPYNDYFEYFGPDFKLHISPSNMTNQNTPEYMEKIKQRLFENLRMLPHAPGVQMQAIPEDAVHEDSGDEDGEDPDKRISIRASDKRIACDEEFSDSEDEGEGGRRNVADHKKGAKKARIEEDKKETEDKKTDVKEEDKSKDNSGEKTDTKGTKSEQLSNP

Chain of E3 ubiquitin-protein ligase Mdm2/Histone deacetylase 1 (Homo sapiens) (Q00987 whole entry, looked up): as the sequence (Q00987 whole entry, looked up) above
Chain of E3 ubiquitin-protein ligase Mdm2/Histone deacetylase 1 (Homo sapiens) (Q13547 whole entry, looked up): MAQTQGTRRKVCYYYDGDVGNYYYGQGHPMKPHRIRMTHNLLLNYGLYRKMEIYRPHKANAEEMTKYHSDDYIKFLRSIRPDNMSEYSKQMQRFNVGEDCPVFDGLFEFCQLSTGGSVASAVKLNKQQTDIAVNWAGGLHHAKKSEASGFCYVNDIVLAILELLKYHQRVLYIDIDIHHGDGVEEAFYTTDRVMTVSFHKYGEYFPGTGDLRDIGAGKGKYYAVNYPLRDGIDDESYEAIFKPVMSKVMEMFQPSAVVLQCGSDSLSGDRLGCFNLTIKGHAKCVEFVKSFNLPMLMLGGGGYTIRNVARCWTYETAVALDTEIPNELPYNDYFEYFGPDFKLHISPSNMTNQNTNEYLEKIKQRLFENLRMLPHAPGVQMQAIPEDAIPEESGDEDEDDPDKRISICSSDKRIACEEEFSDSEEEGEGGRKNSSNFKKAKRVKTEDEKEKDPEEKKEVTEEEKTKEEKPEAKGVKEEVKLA
Chain of E3 ubiquitin-protein ligase Mdm2/Histone deacetylase 3 (Homo sapiens) (O15379 whole entry, looked up): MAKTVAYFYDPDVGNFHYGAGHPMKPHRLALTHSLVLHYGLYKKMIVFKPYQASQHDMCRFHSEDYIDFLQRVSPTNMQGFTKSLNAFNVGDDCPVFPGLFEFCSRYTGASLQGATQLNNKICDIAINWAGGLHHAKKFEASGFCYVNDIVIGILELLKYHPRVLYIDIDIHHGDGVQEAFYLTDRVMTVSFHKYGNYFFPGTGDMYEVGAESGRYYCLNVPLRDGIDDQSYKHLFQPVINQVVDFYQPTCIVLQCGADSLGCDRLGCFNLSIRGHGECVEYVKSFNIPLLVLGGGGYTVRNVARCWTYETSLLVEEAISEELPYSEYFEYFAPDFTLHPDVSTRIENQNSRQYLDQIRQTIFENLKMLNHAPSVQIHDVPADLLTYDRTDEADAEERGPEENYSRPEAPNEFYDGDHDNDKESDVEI
Chain of E3 ubiquitin-protein ligase Mdm2/Histone deacetylase 3 (Homo sapiens) (Q00987 whole entry, looked up): as the sequence (Q00987 whole entry, looked up) above

Activity [1]: 70%
Activity [2]: 45%
Activity [3]: 95%
Activity [4]: 79%
Activity [5]: 92%
Activity [6]: 81%
Activity [7]: inactive
Activity [8]: Dose-Dependent Effect
Activity [9]: 104%
Activity [10]: 103%
Activity [11]: 90%
Compound: COc1cc(C(=O)NCCOCCOCCOCCOCCC(=O)Nc2ccc(C(=O)Nc3ccccc3N)cc2)ccc1NC(=O)[C@@H]1N[C@@H](CC(C)(C)C)[C@](C#N)(c2ccc(Cl)cc2F)[C@H]1c1cccc(Cl)c1F
Activity (HCT-116): inactive
